Measurements taken from ChEMBL document CHEMBL1149749, “Antibacterial activity of totarol and its potentiation” (1992).
Converted amounts (≈) assume the structure as drawn. The source made the active and inactive calls. No cut-off for these calls is given here.

What was measured:
Bacillus subtilis [1] = assay: Antibacterial activity against Bacillus subtilis ATCC 9372 after 2 days by twofold serial dilution method; format: functional; settings: ATCC 9372, 48 h
Outline: (§1)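 Twofold serial broth dilution in each organism's own medium, DMF held at 1% in all tubes. The highest concentration was 400 µg/ml unless otherwise specified. MIC was taken as the lowest concentration with no visible growth, and determinations were done in duplicate.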

[2] = tested on: Corynebacterium ammoniagenes; assay: Antibacterial activity against Brevibacterium ammoniagenes ATCC 6872 after 2 days by twofold serial dilution method; format: functional; settings: ATCC 6872, 48 h; outline: as §1
Staphylococcus aureus [3] = assay: Antibacterial activity against penicillin-susceptible Staphylococcus aureus ATCC 12598 after 2 days by twofold serial dilution method; format: functional; settings: ATCC 12598, 48 h; outline: as §1
Staphylococcus aureus [4] = assay: Antibacterial activity against penicillin-resistant Staphylococcus aureus ATCC 29247 after 2 days by twofold serial dilution method; format: functional; settings: ATCC 29247, 48 h
Outline: (§2)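 Twofold serial broth dilution, highest concentration 400 µg/ml. Samples were delivered in DMF, kept at 1% in the medium throughout. MIC was the lowest concentration with no visible growth, determined in duplicate.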

Streptococcus mutans [5] = assay: Antibacterial activity against Streptococcus mutans ATCC 25175 after 2 days by twofold serial dilution method; format: functional; settings: ATCC 25175, 48 h; outline: as §1
Cutibacterium acnes [6] = assay: Antibacterial activity against Propionibacterium acnes ATCC 11827 after 2 days by twofold serial dilution method; format: functional; settings: ATCC 11827, 48 h; outline: as §1
Bacillus subtilis [7] = assay: Antibacterial activity against Bacillus subtilis ATCC 9372 up to 400 ug/ml after 2 days by twofold serial dilution method; format: functional, organism-based; outline: as §1
[8] = tested on: Corynebacterium ammoniagenes; assay: Antibacterial activity against Brevibacterium ammoniagenes ATCC 6872 up to 400 ug/ml after 2 days by twofold serial dilution method; format: functional, organism-based; outline: as §1
Staphylococcus aureus [9] = assay: Antibacterial activity against penicillin-susceptible Staphylococcus aureus ATCC 12598 up to 400 ug/ml after 2 days by twofold serial dilution method; format: functional, organism-based; outline: as §1
Staphylococcus aureus [10] = assay: Antibacterial activity against penicillin-resistant Staphylococcus aureus ATCC 29247 up to 400 ug/ml after 2 days by twofold serial dilution method; format: functional, organism-based; outline: as §2
Streptococcus mutans [11] = assay: Antibacterial activity against Streptococcus mutans ATCC 25175 up to 400 ug/ml after 2 days by twofold serial dilution method; format: functional, organism-based; outline: as §1
Cutibacterium acnes [12] = assay: Antibacterial activity against Propionibacterium acnes ATCC 11827 up to 400 ug/ml after 2 days by twofold serial dilution method; format: functional, organism-based; outline: as §1
Pseudomonas aeruginosa = assay: Antibacterial activity against Pseudomonas aeruginosa ATCC 10145 up to 400 ug/ml after 2 days by twofold serial dilution method; format: functional, organism-based; outline: as §1
Klebsiella aerogenes = assay: Antibacterial activity against Enterobacter aerogenes ATCC 13048 up to 400 ug/ml after 2 days by twofold serial dilution method; format: functional, organism-based; outline: as §1
Escherichia coli = assay: Antibacterial activity against Escherichia coli ATCC 13048 up to 400 ug/ml after 2 days by twofold serial dilution method; format: functional, organism-based; outline: as §1
Saccharomyces cerevisiae = assay: Antifungal activity against Saccharomyces cerevisiae ATCC 7754 up to 400 ug/ml after 2 days by twofold serial dilution method; format: functional, organism-based; outline: as §1
Candida albicans = assay: Antifungal activity against Candida albicans ATCC 18804 up to 400 ug/ml after 2 days by twofold serial dilution method; format: functional, organism-based; outline: as §1
Penicillium chrysogenum = assay: Antifungal activity against Penicillium chrysogenum ATCC 10106 up to 400 ug/ml after 2 days by twofold serial dilution method; format: functional, organism-based; outline: as §1
Malassezia = assay: Antifungal activity against Pityrosporum ovale ATCC 14521 up to 400 ug/ml after 2 days by twofold serial dilution method; format: functional, organism-based; outline: as §1

Row | SMILES | MIC (Bacillus subtilis [1]) [µg/mL] | MIC [2] [µg/mL] | MIC (Staphylococcus aureus [3]) [µg/mL] | MIC (Staphylococcus aureus [4]) [µg/mL] | MIC (Streptococcus mutans [5]) [µg/mL] | MIC (Cutibacterium acnes [6]) [µg/mL] | Activity (Bacillus subtilis [7]) | Activity [8] | Activity (Staphylococcus aureus [9]) | Activity (Staphylococcus aureus [10]) | Activity (Streptococcus mutans [11]) | Activity (Cutibacterium acnes [12]) | Activity (Pseudomonas aeruginosa) | Activity (Klebsiella aerogenes) | Activity (Escherichia coli) | Activity (Saccharomyces cerevisiae) | Activity (Candida albicans) | Activity (Penicillium chrysogenum) | Activity (Malassezia) | other results
1 | CC1(C)S[C@@H]2[C@H](NC(=O)Cc3ccccc3)C(=O)N2[C@H]1C(=O)O [PENICILLIN G] | 50 (≈ 150 µM) | 0.39 (≈ 1.17 µM) | 0.049 (≈ 0.147 µM) | > 800 | 0.049 (≈ 0.147 µM) | 0.012 (≈ 0.0359 µM) | – | – | – | – | – | – | – | – | – | – | – | – | – | –
2 | CC(C)c1c(O)ccc2c1CC[C@H]1[C@@](C)(C(=O)O)CCC[C@]21C | – | – | – | – | – | – | inactive | inactive | inactive | inactive | inactive | inactive | inactive | inactive | inactive | inactive | inactive | inactive | inactive | –
3 | CC(C)c1c(O)ccc2c1CC[C@H]1[C@@](C)(CO)CCC[C@]21C | – | – | – | – | – | – | inactive | inactive | inactive | inactive | inactive | inactive | inactive | inactive | inactive | inactive | inactive | inactive | inactive | –
4 | CC(C)c1c(O)ccc2c1CC[C@H]1[C@@](C)(C=O)CCC[C@]21C | – | – | – | – | – | – | inactive | inactive | inactive | inactive | inactive | inactive | inactive | inactive | inactive | inactive | inactive | inactive | inactive | –
5 | CC(C)c1c(O)ccc2c1CC[C@H]1C(C)(C)CCC[C@]21C [TOTAROL] | 1.56 (≈ 5.45 µM) | 0.78 (≈ 2.72 µM) | 1.56 (≈ 5.45 µM) | 0.78 (≈ 2.72 µM) | 0.78 (≈ 2.72 µM) | 0.39 (≈ 1.36 µM) | – | – | – | – | – | – | inactive | inactive | inactive | inactive | inactive | inactive | inactive | MBC (Bacillus subtilis [1]): 1.56 µg/mL (≈ 5.45 µM); MBC [2]: 6.25 µg/mL (≈ 21.8 µM); MBC (Staphylococcus aureus [3]): 1.56 µg/mL (≈ 5.45 µM); MBC (Streptococcus mutans [5]): 0.78 µg/mL (≈ 2.72 µM); MBC (Cutibacterium acnes [6]): 0.78 µg/mL (≈ 2.72 µM)
6 | CC(C)c1c(O)ccc2c1CC[C@H]1C(C)(C)[C@@H](O)CC[C@]21C [TOTARADIOL] | 25 (≈ 82.7 µM) | 100 (≈ 331 µM) | 50 (≈ 165 µM) | – | 200 (≈ 661 µM) | 25 (≈ 82.7 µM) | – | – | – | – | – | – | inactive | inactive | inactive | inactive | inactive | inactive | inactive | –
